From PubChem
TNAP inh hi DEA – inhibitors of human TNAP at high phosphate acceptor concentration | purified TNAP, CDP-star luminescence, 1 M DEA | AID 1135 | actives 0.03% (n = 200,000) | P05186 | inhibition, % at 20 µM;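 active means over 50% inhibition of tissue-nonspecific alkaline phosphatase at 20 µM in the single-dose screen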;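 further: plate controls were DMSO wells for no effect and EDTA-quenched wells as full inhibition for full effect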
Target sequence (P05186 whole entry, looked up): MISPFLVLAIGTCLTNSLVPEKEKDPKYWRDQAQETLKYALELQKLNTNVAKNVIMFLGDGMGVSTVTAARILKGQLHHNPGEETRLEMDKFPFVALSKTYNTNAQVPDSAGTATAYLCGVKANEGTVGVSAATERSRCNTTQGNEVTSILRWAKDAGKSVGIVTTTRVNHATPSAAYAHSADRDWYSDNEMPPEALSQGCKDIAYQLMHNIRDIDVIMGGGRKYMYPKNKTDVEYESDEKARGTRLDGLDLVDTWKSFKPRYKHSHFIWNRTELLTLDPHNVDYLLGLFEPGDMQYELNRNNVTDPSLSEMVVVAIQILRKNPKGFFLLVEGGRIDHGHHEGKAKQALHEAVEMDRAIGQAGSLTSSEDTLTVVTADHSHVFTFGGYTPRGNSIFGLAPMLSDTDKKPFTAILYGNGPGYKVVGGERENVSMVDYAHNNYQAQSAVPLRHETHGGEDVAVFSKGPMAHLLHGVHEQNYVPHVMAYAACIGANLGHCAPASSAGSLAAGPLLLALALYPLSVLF
TNAP inh noacc – inhibitors of human TNAP without phosphate acceptor; purified TNAP, CDP-star luminescence, 30 min; inhibition, % at 20 µM; AID 1012; P05186; actives 0.26% (n = 200,000);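 active means tissue-nonspecific alkaline phosphatase inhibition above about 50% at 20 µM in the single-dose screen, limit read from the data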;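 further: 0% = DMSO negative control and 100% = EDTA positive control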
HCT116 bCat-KO – beta-catenin-lacking colon tumor cell growth suppression; HCT116 beta-catenin knockout viability, CellTiter-Glo, 60 h; active compounds read low; viability, % at 10 µM; actives 1.5% (n = 140,000); AID 818;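 active means viability at or under a set limit, the compound median less 4 SD, cut at about 6% in these data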;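 further: 0% = Hyamine 1622 control at 20 µM and 100% = untreated cell control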
L major viab – Leishmania major promastigote growth inhibition | Leishmania major promastigotes, resazurin fluorescence viability | inhibition, % at 10 µM | actives 9% (n = 200,000) | AID 1063; in the data active means inhibition above about 50%;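 further: promastigotes grown with compound for 44 hours at 28 °C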
HCT116 PTEN-null – PTEN-deleted cell growth suppression; AID 827; actives 1.2% (n = 140,000); viability, % at 10 µM; HCT116 PTEN-null viability, CellTiter-Glo, 60 h; active compounds read low;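 active means viability at or below a set limit, 4 SD under the median of all tested compounds, cut at about 3.7% in these data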;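 further: PTEN knockout HCT116 line with beta catenin targeted HCT116 as companion control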
TNAP act hiacc – activators of human TNAP at high phosphate acceptor concentration | activation factor at 20 µM | 200,000 tested, under 10 active | purified TNAP, CDP-star luminescence, 1 M DEA, 30 min; active compounds read high; 0 = EDTA background, 1 = DMSO-only activity | P05186;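 active means activation factor at least 2 at 20 µM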
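Test system – human TNAP · Doses – 20 µM single point · Incubation – 30 min, room temperature · Signal – luminescent substrate turnover signal · Read-out basis – activation factor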
* marks the source's active call; other numbers are inactive results; . = no result given. Hits are enriched below; roughly 9.6% of the tested compounds scored in any of these assays.

SMILES | TNAP inh hi DEA | TNAP inh noacc | HCT116 bCat-KO | L major viab | HCT116 PTEN-null | TNAP act hiacc
Cc1onc(-c2ccccc2Cl)c1C(=O)N1CCc2ccccc2C1 | 4 | -2 | 89 | 96* | 95 | 1
CC(C)OCCCNC(=O)Nc1cccc2ccccc12 | 0 | -6 | . | -5 | . | 1
Oc1cccc(Nc2nc(NCC3CCCO3)c3ccccc3n2)c1 (centres undefined) | -3 | -8 | 1.9* | 100* | 3.4* | 1
Clc1ccc(OCCN2CCCCC2)cc1Cl | 1 | -12 | 84 | 79* | 88 | 1
OCCNCCSc1ccc(Cl)cc1 | -7 | -15 | . | 0 | . | 1.1
COc1cc(CNC(=O)c2ccc(Cn3nc(C)c(Cl)c3C)o2)cc(OC)c1 | 0 | -4 | 75 | 53* | 95 | 1
COCCCNC(=S)N(Cc1cccnc1)Cc1ccc(OC)c(OC)c1 | 2 | -18 | 96 | 89* | 100 | 1
COc1ccc(C2CCN(Cc3cccnc3)CC2O)cc1 (centres undefined) | -2 | -8 | 103 | 88* | 106 | 1
Cc1cccc(C(C)(C)C)c1OCCN1CCCC1 | 0 | -8 | 80 | 6 | 85 | 1
C=CCn1c(NCc2ccccc2)nc2ccccc21 | -2 | 4 | 94 | 23 | 94 | 1
CNCC(=O)N1CCN(c2ncc(C(F)(F)F)cc2Cl)CC1 | -6 | -12 | . | 71* | . | 1.1
Cc1ccc(N/C=C(\C#N)S(=O)(=O)c2ccccc2)cc1 | -1 | -13 | . | 8 | . | 1
Cc1cc(C)cc(NC(=S)N2CCC(N(C)CC3CCCO3)CC2)c1 (centres undefined) | -2 | -2 | . | 67* | . | 1
CCCCCCCCc1nc(SC(C)C(=O)O)n[nH]1 (centres undefined) | 1 | 7 | . | -10 | . | 1
COc1cc(CN2CCC(C(=O)NC3CCCC3)CC2)ccc1O | -4 | -5 | 89 | -3 | 95 | 1
CC(C)(C)C(=O)N1CCN(c2ccc([N+](=O)[O-])c(-n3nc(-c4ccccc4)c4ccccc4c3=O)c2)CC1 | 4 | 3 | 92 | 57* | 88 | 1
O=C(CN1CCOCC1)Nc1ccc([N+](=O)[O-])cc1Br | -5 | -14 | . | -4 | . | 1
Cc1nsc(Nc2ccccc2)c1C#N | 2 | -6 | . | -2 | . | 1
COC(=O)c1ccc2c(c1)C(C)(C)C(/C=C/c1ccc(O)cc1)=[N+]2C | 44 | 49 | 1.9* | 101* | 1.7* | 0.6
C=CCc1ccc(OCCOCCNCCCC)c(OC)c1 | -4 | -6 | 84 | 96* | 89 | 1
Cc1ccc(S(=O)(=O)N2CCC(C(=O)N[C@@H](Cc3ccccc3)C(=O)O)CC2)cc1 | 1 | -7 | 96 | 54* | 105 | 1
OC(COCc1ccc(Cl)cc1)CN1CCN(CC(O)COCc2ccc(Cl)cc2)CC1 (centres undefined) | 4 | 2 | 5.5* | 100* | 6 | 1
CCc1nnc2c3cnn(-c4ccccc4)c3ncn12 | 4 | 53* | 108 | 6 | 101 | 1
CCOc1ccc2c(c1)C(C)=CC(C)(C)N2C(=O)Nc1ccccc1F | -7 | -9 | 108 | 68* | 99 | 1.1
Cc1ccc(S(=O)(=O)N(CC(=O)Nc2ccccc2-c2ccccc2)c2ccc(C)cc2C)cc1 | -4 | -25 | 85 | 17 | 84 | 1
SMILES | TNAP inh hi DEA | TNAP inh noacc | HCT116 bCat-KO | L major viab | HCT116 PTEN-null | TNAP act hiacc
COc1cccc(NC(=S)NC2CC3CCCC(C2)N3C2CCCC2)c1 (centres undefined) | -8 | -28 | . | 38 | . | 1.1
O=C(Nc1cccc([N+](=O)[O-])c1)C1CC(=O)N(C2CCCCC2)C1 (centres undefined) | -2 | -5 | . | -5 | . | 1
Cc1c(CCC(C)C)c(=O)n2c([nH]c3ccccc32)c1C#N | 0 | -5 | 81 | 99* | 76 | 1
Cc1ccsc1/C=N\NC(=O)Cn1nnc2ccccc21 | 1 | 12 | 64 | -7 | 58 | 1
CCOC(=O)c1c(NC(=O)CSc2nnc(-c3ccccc3C)n2C)sc(C(C)=O)c1C | 2 | -6 | 70 | 73* | 69 | 1
COc1ccccc1NC(=O)COn1nnc2ccc(S(=O)(=O)N3CCOCC3)cc21 | -1 | -4 | . | 7 | . | 1
CCCCc1c(C)c(C#N)c2[nH]c3ccccc3n2c1=O | 1 | -8 | 70 | 65* | 66 | 1
CCc1cc(C(=O)N/N=C/c2c(C)[nH]c3ccccc23)cs1 | -3 | -1 | 68 | 1 | 74 | 1
C/C(CC1CC(C)OC1=O)=N\NC(N)=S (centres undefined) | -1 | -8 | 97 | -8 | 96 | 1
CCN(NC(=O)C(O)(c1ccccc1)c1ccccc1)C(=O)c1ccccc1 | -3 | -22 | 87 | -5 | 93 | 1
C=CCSC1=C(C#N)C(c2ccccc2Cl)C(C(=O)c2cccs2)C(O)(C(F)(F)F)N1 (centres undefined) | -2 | -10 | 67 | 88* | 61 | 1
FC(F)(F)c1cc(-c2cccs2)nc2ncnn12 | 0 | -6 | . | -7 | . | 1
c1ccc(C2=NNC(=NC3CC3)SC2)cc1 | -2 | -4 | 54 | -5 | 46 | 1
Cc1ccc(SCCNC(=O)/C=C/c2ccccc2Cl)cc1 | -2 | -7 | 100 | 2 | 101 | 1
CC(=O)N1CCc2cc(S(=O)(=O)NCCN3CCC(C)CC3)ccc21 | -7 | -13 | 97 | 58* | 102 | 1.1
COc1ccc(-c2csc(N3C(=O)C4C5c6ccccc6C(c6ccccc65)C4C3=O)n2)cc1 (centres undefined) | -4 | -9 | 93 | 60* | 90 | 1
COC(=O)c1ccc(N2C(=O)C3CC(C)=C(C)CC3C2=O)cc1 (centres undefined) | -1 | 1 | . | -2 | . | 1
COc1cc(OC)cc(-c2nc3ccccc3c(=O)n2OC(=O)c2ccc(C)c(C)c2)c1 | -5 | -22 | 81 | 73* | 59 | 1.1
CC(C)(C)c1ccc(C(=O)NCC(=O)OCc2ccc([N+](=O)[O-])cc2)cc1 | 4 | -5 | 95 | -6 | 115 | 1
Cc1c(Cl)cccc1NC(=S)N=Nc1c(O)n(CN2CCOCC2)c2ccccc12 | 19 | -12 | 12 | 98* | 8 | 0.8
COCCNC(=O)C1CCC(Cn2c(=S)[nH]c3ccccc3c2=O)CC1 (centres undefined) | 0 | -6 | 91 | 0 | 93 | 1
COCCOc1cc(NC(=O)c2sccc2Oc2ccc([N+](=O)[O-])cc2F)c(Cl)cc1Cl | 1 | -11 | 60 | 31 | 70 | 1
COc1ccc(-n2c(Cc3cccn3C)nnc2SCC(=O)N2CCCC2)cc1 | -4 | -11 | 93 | -11 | 103 | 1
COc1ccc(CC2(CO)CCN(CC3=Cc4cc(Cl)ccc4OC3)CC2)cc1 | -4 | -7 | . | 89* | . | 1
